Non-standard residues stand in square brackets, D forms with d. Residues, ends and D or L forms follow the SMILES beside them. 2Nal = N[C@@H](Cc1ccc2ccccc2c1)C(=O)O; Arg(Me) = CNC(=N)NCCC[C@H](N)C(=O)O; azaGly = NNC(=O)O
Columns and labels:
KiSS-1 receptor [1] = target: KiSS-1 receptor (Rattus norvegicus, UniProt Q924U1); assay: Binding affinity to rat KISS1R
KiSS-1 receptor [2] = target: T1, KiSS-1 receptor (Homo sapiens, UniProt Q969F8); assay: Binding affinity to human KISS1R expressed in CHO cell membranes
T1 sequence (Q969F8 whole entry): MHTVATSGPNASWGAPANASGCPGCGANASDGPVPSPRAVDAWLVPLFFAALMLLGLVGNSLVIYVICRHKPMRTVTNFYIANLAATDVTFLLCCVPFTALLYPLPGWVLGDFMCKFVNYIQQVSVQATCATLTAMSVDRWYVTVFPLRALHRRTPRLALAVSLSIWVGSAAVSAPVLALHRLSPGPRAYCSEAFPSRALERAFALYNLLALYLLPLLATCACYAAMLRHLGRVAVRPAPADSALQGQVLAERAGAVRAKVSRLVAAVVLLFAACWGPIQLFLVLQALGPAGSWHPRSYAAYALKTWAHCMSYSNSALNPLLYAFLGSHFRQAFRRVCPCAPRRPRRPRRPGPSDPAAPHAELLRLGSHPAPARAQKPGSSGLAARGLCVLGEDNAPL

KiSS-1 receptor [3] = target: T1, KiSS-1 receptor; assay: Agonist activity at recombinant human KISS1R expressed in CHO cells assessed as intracellular calcium mobilization incubated for 30 mins at 37 degC and 30 mins at room temperature by Fluo-4 NW staining-based FLIPR assay relative to Metastin (45 to 54); type: functional, cell-based
Method in brief: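 CHO cells stably expressing human KISS1R seeded at 15,000 cells/well, cultured 24 h, then loaded with Fluo-4 Direct in HBSS with 4 mM probenecid and 0.1% BSA (30 min 37 °C, 30 min room temperature). Compounds from 10 µM DMSO stocks diluted in sample buffer and added. Fluorescence read for 2 min at 2 s intervals. Peak counts give agonist activity. EC50 expressed as ratio to metastin(45-54).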

Sequence of KiSS-1 receptor (Rattus norvegicus, UniProt Q924U1) (Q924U1 whole entry): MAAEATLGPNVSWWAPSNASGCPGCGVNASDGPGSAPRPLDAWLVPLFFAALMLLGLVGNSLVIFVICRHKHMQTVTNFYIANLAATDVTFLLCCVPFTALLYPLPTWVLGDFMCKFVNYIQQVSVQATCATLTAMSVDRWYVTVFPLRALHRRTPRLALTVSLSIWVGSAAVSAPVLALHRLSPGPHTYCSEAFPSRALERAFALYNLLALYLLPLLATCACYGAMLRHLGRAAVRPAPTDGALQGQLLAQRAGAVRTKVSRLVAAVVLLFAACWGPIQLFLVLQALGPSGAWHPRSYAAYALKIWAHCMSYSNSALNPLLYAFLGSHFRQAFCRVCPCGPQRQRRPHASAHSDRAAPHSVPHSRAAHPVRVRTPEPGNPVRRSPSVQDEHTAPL

## CNC(N)=NCCC[C@H](NC(=O)[C@H](CC(C)C)NC(=O)NNC(=O)[C@H](Cc1ccccc1)NC(=O)[C@H](CO)NC(=O)[C@H](CC(N)=O)NC(=O)[C@@H](Cc1ccncc1)NC(=O)[C@H](CC(N)=O)NC(=O)[C@H](N)Cc1ccc(O)cc1)C(=O)N[C@@H](Cc1ccccc1)C(N)=O
KiSS-1 receptor [1]
  Ki: 0.12 nM
KiSS-1 receptor [2]
  Ki: 0.12 nM

## CNC(=N)NCCC[C@H](NC(=O)[C@H](CC(C)C)NC(=O)NNC(=O)[C@H](Cc1ccccc1)NC(=O)[C@H](CO)NC(=O)[C@H](CC(N)=O)NC(=O)[C@H](CO)NC(=O)[C@H](N)Cc1ccc(O)cc1)C(=O)N[C@@H](Cc1ccccc1)C(N)=O (H-[dY]SNSF[azaGly]L[Arg(Me)]F-NH2)
KiSS-1 receptor [3]
  fold change (FC): 61

## CNC(=N)NCCC[C@H](NC(=O)[C@H](CC(C)C)NC(=O)NNC(=O)[C@H](Cc1ccccc1)NC(=O)[C@H](CO)NC(=O)[C@H](CC(N)=O)NC(=O)[C@H](Cc1c[nH]c2ccccc12)NC(=O)[C@H](CC(N)=O)NC(=O)[C@H](N)Cc1ccc(O)cc1)C(=O)N[C@@H](Cc1ccccc1)C(N)=O
KiSS-1 receptor [3]
  fold change (FC): 2.8

## CNC(N)=NCCC[C@H](NC(=O)[C@H](CC(C)C)NC(=O)NNC(=O)[C@H](Cc1ccccc1)NC(=O)[C@H](CO)NC(=O)[C@H](CC(N)=O)NC(=O)[C@@H](Cc1c[nH]c2ccccc12)NC(=O)[C@H](CC(N)=O)NC(=O)[C@H](N)Cc1ccc(O)cc1)C(=O)N[C@@H](Cc1ccccc1)C(N)=O
KiSS-1 receptor [2]
  Ki: 0.078 nM

## CNC(N)=NCCC[C@H](NC(=O)[C@H](CC(C)C)NC(=O)NNC(=O)[C@H](Cc1ccccc1)NC(=O)[C@H](CO)NC(=O)[C@H](CC(N)=O)NC(=O)[C@H](Cc1ccc2ccccc2c1)NC(=O)[C@H](N)Cc1ccc(O)cc1)C(=O)N[C@@H](Cc1ccccc1)C(N)=O (H-[dY][2Nal]NSF[azaGly]L[Arg(Me)]F-NH2)
KiSS-1 receptor [1]
  Ki: 0.051 nM
KiSS-1 receptor [2]
  Ki: 0.032 nM

## CNC(=N)NCCC[C@H](NC(=O)[C@H](CC(C)C)NC(=O)NNC(=O)[C@H](Cc1ccccc1)NC(=O)[C@H](CO)NC(=O)[C@H](CC(N)=O)NC(=O)[C@H](Cc1ccncc1)NC(=O)[C@H](CC(N)=O)NC(=O)[C@H](N)Cc1ccc(O)cc1)C(=O)N[C@@H](Cc1ccccc1)C(N)=O
KiSS-1 receptor [3]
  fold change (FC): 5

## CNC(=N)NCCC[C@H](NC(=O)[C@H](CC(C)C)NC(=O)NNC(=O)[C@H](Cc1ccccc1)NC(=O)[C@H](CO)NC(=O)[C@H](CC(N)=O)NC(=O)[C@@H](Cc1c[nH]c2ccccc12)NC(=O)[C@H](CC(N)=O)NC(=O)[C@H](N)Cc1ccc(O)cc1)C(=O)N[C@@H](Cc1ccccc1)C(N)=O
KiSS-1 receptor [3]
  fold change (FC): 3.7

## CC(C)C[C@H](NC(=O)NNC(=O)[C@H](Cc1ccccc1)NC(=O)[C@H](CO)NC(=O)[C@H](CC(N)=O)NC(=O)[C@H](Cc1c[nH]c2ccccc12)NC(=O)[C@H](CC(N)=O)NC(=O)[C@@H](N)Cc1ccc(O)cc1)C(=O)N[C@@H](CCCNC(=N)N)C(=O)N[C@@H](Cc1ccccc1)C(N)=O
KiSS-1 receptor [2]
  Ki: 0.045 nM
KiSS-1 receptor [3]
  fold change (FC): 1.7

## CNC(=N)NCCC[C@H](NC(=O)[C@H](CC(C)C)NC(=O)NNC(=O)[C@H](Cc1ccccc1)NC(=O)[C@H](CO)NC(=O)[C@H](CC(N)=O)NC(=O)[C@H](Cc1c[nH]c2ccccc12)NC(=O)[C@@H](CO)NC(=O)[C@H](N)Cc1ccc(O)cc1)C(=O)N[C@@H](Cc1ccccc1)C(N)=O
KiSS-1 receptor [3]
  fold change (FC): 3.7

## CNC(N)=NCCC[C@H](NC(=O)[C@H](CC(C)C)NC(=O)NNC(=O)[C@H](Cc1ccccc1)NC(=O)[C@H](CO)NC(=O)[C@H](CC(N)=O)NC(=O)[C@H](Cc1c[nH]c2ccccc12)NC(=O)[C@@H](CO)NC(=O)[C@H](N)Cc1ccc(O)cc1)C(=O)N[C@@H](Cc1ccccc1)C(N)=O
KiSS-1 receptor [1]
  Ki: 0.093 nM
KiSS-1 receptor [2]
  Ki: 0.086 nM

## CNC(N)=NCCC[C@H](NC(=O)[C@H](CC(C)C)NC(=O)NNC(=O)[C@H](Cc1ccccc1)NC(=O)[C@H](CO)NC(=O)[C@H](CC(N)=O)NC(=O)[C@H](Cc1c[nH]c2ccccc12)NC(=O)[C@H](N)Cc1cccnc1)C(=O)N[C@@H](Cc1ccccc1)C(N)=O
KiSS-1 receptor [1]
  Ki: 0.13 nM
KiSS-1 receptor [2]
  Ki: 0.11 nM

## CNC(N)=NCCC[C@H](NC(=O)[C@H](CC(C)C)NC(=O)NNC(=O)[C@H](Cc1ccccc1)NC(=O)[C@H](CO)NC(=O)[C@H](CC(N)=O)NC(=O)[C@H](Cc1ccncc1)NC(=O)[C@@H](CC(N)=O)NC(=O)[C@H](N)Cc1ccc(O)cc1)C(=O)N[C@@H](Cc1ccccc1)C(N)=O
KiSS-1 receptor [1]
  Ki: 0.095 nM
KiSS-1 receptor [2]
  Ki: 0.11 nM

## CNC(N)=NCCC[C@H](NC(=O)[C@H](CC(C)C)NC(=O)NNC(=O)[C@H](Cc1ccccc1)NC(=O)[C@H](CO)NC(=O)[C@H](CC(N)=O)NC(=O)[C@H](Cc1ccccc1)NC(=O)[C@H](N)Cc1cccnc1)C(=O)N[C@@H](Cc1ccccc1)C(N)=O
KiSS-1 receptor [1]
  Ki: 0.28 nM
KiSS-1 receptor [2]
  Ki: 0.2 nM

## CNC(=N)NCCC[C@H](NC(=O)[C@H](CC(C)C)NC(=O)NNC(=O)[C@H](Cc1ccccc1)NC(=O)[C@H](CO)NC(=O)[C@H](CC(N)=O)NC(=O)[C@@H](Cc1c[nH]c2ccccc12)NC(=O)[C@@H](CC(N)=O)NC(=O)[C@H](N)Cc1ccc(O)cc1)C(=O)N[C@@H](Cc1ccccc1)C(N)=O
KiSS-1 receptor [3]
  fold change (FC): 8.6

## CNC(=N)NCCC[C@H](NC(=O)[C@H](CC(C)C)NC(=O)NNC(=O)[C@H](Cc1ccccc1)NC(=O)[C@H](CO)NC(=O)[C@H](CC(N)=O)NC(=O)[C@H](Cc1ccccc1)NC(=O)[C@H](N)Cc1cccnc1)C(=O)N[C@@H](Cc1ccccc1)C(N)=O
KiSS-1 receptor [3]
  fold change (FC): 5.8

## CC(C)C[C@H](NC(=O)CNC(=O)[C@H](Cc1ccccc1)NC(=O)[C@H](CO)NC(=O)[C@H](CC(N)=O)NC(=O)[C@H](Cc1c[nH]c2ccccc12)NC(=O)[C@H](CC(N)=O)NC(=O)[C@@H](N)Cc1ccc(O)cc1)C(=O)N[C@@H](CCCNC(=N)N)C(=O)N[C@@H](Cc1ccccc1)C(N)=O [KISSPEPTIN-10]
KiSS-1 receptor [2]
  Ki: 0.039 nM

## CNC(N)=NCCC[C@H](NC(=O)[C@H](CC(C)C)NC(=O)NNC(=O)[C@H](Cc1ccccc1)NC(=O)[C@H](CO)NC(=O)[C@H](CC(N)=O)NC(=O)[C@H](Cc1ccncc1)NC(=O)[C@H](CC(N)=O)NC(=O)[C@H](N)Cc1ccc(O)cc1)C(=O)N[C@@H](Cc1ccccc1)C(N)=O
KiSS-1 receptor [1]
  Ki: 0.12 nM
KiSS-1 receptor [2]
  Ki: 0.12 nM

## CNC(=N)NCCC[C@H](NC(=O)[C@H](CC(C)C)NC(=O)NNC(=O)[C@H](Cc1ccccc1)NC(=O)[C@H](CO)NC(=O)[C@H](CC(N)=O)NC(=O)[C@H](Cc1ccc2ccccc2c1)NC(=O)[C@H](N)Cc1ccc(O)cc1)C(=O)N[C@@H](Cc1ccccc1)C(N)=O (H-[dY][2Nal]NSF[azaGly]L[Arg(Me)]F-NH2)
KiSS-1 receptor [3]
  fold change (FC): 6.4

## CNC(=N)NCCC[C@H](NC(=O)[C@H](CC(C)C)NC(=O)NNC(=O)[C@H](Cc1ccccc1)NC(=O)[C@H](CO)NC(=O)[C@H](CC(N)=O)NC(=O)[C@@H](NC(=O)[C@@H](CC(N)=O)NC(=O)[C@H](N)Cc1ccc(O)cc1)[C@@H](C)O)C(=O)N[C@@H](Cc1ccccc1)C(N)=O
KiSS-1 receptor [3]
  fold change (FC): 7.3

## CNC(=N)NCCC[C@H](NC(=O)[C@H](CC(C)C)NC(=O)NNC(=O)[C@H](Cc1ccccc1)NC(=O)[C@H](CO)NC(=O)[C@H](CC(N)=O)NC(=O)[C@H](Cc1ccncc1)NC(=O)[C@@H](CC(N)=O)NC(=O)[C@@H](N)Cc1ccc(O)cc1)C(=O)N[C@@H](Cc1ccccc1)C(N)=O
KiSS-1 receptor [3]
  fold change (FC): 2.7

## CNC(N)=NCCC[C@H](NC(=O)[C@H](CC(C)C)NC(=O)NNC(=O)[C@H](Cc1ccccc1)NC(=O)[C@H](CO)NC(=O)[C@H](CC(N)=O)NC(=O)[C@H](Cc1ccccc1)NC(=O)[C@H](N)Cc1ccc(O)cc1)C(=O)N[C@@H](Cc1ccccc1)C(N)=O
KiSS-1 receptor [1]
  Ki: 0.15 nM
KiSS-1 receptor [2]
  Ki: 0.086 nM

## CNC(=N)NCCC[C@H](NC(=O)[C@H](CC(C)C)NC(=O)NNC(=O)[C@H](Cc1ccccc1)NC(=O)[C@H](CO)NC(=O)[C@H](CC(N)=O)NC(=O)[C@@H](Cc1ccncc1)NC(=O)[C@H](CC(N)=O)NC(=O)[C@H](N)Cc1ccc(O)cc1)C(=O)N[C@@H](Cc1ccccc1)C(N)=O
KiSS-1 receptor [3]
  fold change (FC): 3.6

## CNC(=N)NCCC[C@H](NC(=O)[C@H](CC(C)C)NC(=O)NNC(=O)[C@H](Cc1ccccc1)NC(=O)[C@H](CO)NC(=O)[C@H](CC(N)=O)NC(=O)[C@H](Cc1c[nH]c2ccccc12)NC(=O)[C@H](N)Cc1cccnc1)C(=O)N[C@@H](Cc1ccccc1)C(N)=O
KiSS-1 receptor [3]
  fold change (FC): 8.7

## CNC(=N)NCCC[C@H](NC(=O)[C@H](CC(C)C)NC(=O)NNC(=O)[C@H](Cc1ccccc1)NC(=O)[C@H](CO)NC(=O)[C@H](CC(N)=O)NC(=O)[C@H](Cc1c[nH]c2ccccc12)NC(=O)[C@@H](CC(N)=O)NC(=O)[C@H](N)Cc1ccc(O)cc1)C(=O)N[C@@H](Cc1ccccc1)C(N)=O
KiSS-1 receptor [2]
  Ki: 0.062 nM
KiSS-1 receptor [3]
  fold change (FC): 2.6

## CNC(=N)NCCC[C@H](NC(=O)[C@H](CC(C)C)NC(=O)NNC(=O)[C@H](Cc1ccccc1)NC(=O)[C@H](CO)NC(=O)[C@H](CC(N)=O)NC(=O)[C@H](Cc1ccccc1)NC(=O)[C@@H](CC(N)=O)NC(=O)[C@H](N)Cc1ccc(O)cc1)C(=O)N[C@@H](Cc1ccccc1)C(N)=O (H-[dY][dN]FNSF[azaGly]L[Arg(Me)]F-NH2)
KiSS-1 receptor [3]
  fold change (FC): 1.5

## CNC(=N)NCCC[C@H](NC(=O)[C@H](CC(C)C)NC(=O)NNC(=O)[C@H](Cc1ccccc1)NC(=O)[C@H](CO)NC(=O)[C@H](CC(N)=O)NC(=O)[C@H](Cc1ccccc1)NC(=O)[C@H](N)Cc1ccc(O)cc1)C(=O)N[C@@H](Cc1ccccc1)C(N)=O
KiSS-1 receptor [3]
  fold change (FC): 7.7

## CNC(=N)NCCC[C@H](NC(=O)[C@H](CC(C)C)NC(=O)NNC(=O)[C@H](Cc1ccccc1)NC(=O)[C@H](CO)NC(=O)[C@H](CC(N)=O)NC(=O)[C@H](Cc1ccncc1)NC(=O)[C@@H](CC(N)=O)NC(=O)[C@H](N)Cc1ccc(O)cc1)C(=O)N[C@@H](Cc1ccccc1)C(N)=O
KiSS-1 receptor [3]
  fold change (FC): 1.7

## CNC(N)=NCCC[C@H](NC(=O)[C@H](CC(C)C)NC(=O)CNC(=O)[C@H](Cc1ccccc1)NC(=O)[C@H](CO)NC(=O)[C@H](CC(N)=O)NC(=O)[C@H](Cc1c[nH]c2ccccc12)NC(=O)[C@H](CC(N)=O)NC(=O)[C@H](N)Cc1ccc(O)cc1)C(=O)N[C@@H](Cc1ccccc1)C(N)=O
KiSS-1 receptor [2]; cho
  Ki: 0.046 nM

— ChEMBL document CHEMBL3085624, “Design, synthesis, and biological evaluation of novel investigational nonapeptide KISS1R agonists with testosterone-suppressive activity” (J Med Chem, 2013)
